We go through 17 compounds from ChEMBL document CHEMBL1275275, “Preparation of new polycyclic compounds derived from benzofurans and furochromones. An approach to novel 1,2,3-thia-, and selena-diazolofurochromones of anticipated antitumor activities” (Eur J Med Chem, 2010).

What all share (assay type): functional, cell-based
In one experiment the test system is MCF7. Kind of experiment: Antitumor activity against human MCF7 cells. The method in brief: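 Human MCF-7 breast carcinoma cells treated in vitro across a range of drug concentrations. Surviving fraction plotted against concentration to give survival curves. IC50 (µg/ml), the dose that reduces survival to 50%, read from these curves. Doxorubicin served as reference drug.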

The subject of the next experiment is HeLa. Kind of experiment: Antitumor activity against human HeLa cells. The method in brief: (§1)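 In vitro cytotoxicity against human carcinoma cell lines. Surviving fraction was plotted against drug concentration to give survival curves. IC50 was read from these curves as the dose reducing survival to 50%, in µg/ml.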
The subject of the next experiment is HepG2. Kind of experiment: Antitumor activity against human HepG2 cells. The method in brief:
as §1

The test system of the next experiment is HCT-116. The experiment can be described thus: Antitumor activity against human HCT116 cells. In short, it runs like this: as §1
The mark [1] stands for this setting: Homo sapiens, MCF7, read-out: IC50.

Values after ≈ are worked out from the molar mass of the structure shown.

Take `COc1c(C(/C=C(\C)N2CCCC2)=C2C(=O)c3ccccc3C2=O)c(O)c(OC)c2occc12`: the IC50 in the experiment on MCF7 (setting [1]) is 13.2 µg/mL (≈ 28.7 µM).

Take `CCC1(C)Oc2c(c(OC)c3ccoc3c2OC)-c2nn[se]c21` (stereo not drawn): the IC50 worked out at 12.7 µg/mL (≈ 33.5 µM) with MCF7 (setting [1]), 6.02 µg/mL (≈ 15.9 µM) in the experiment on HeLa, 9.53 µg/mL (≈ 25.1 µM) in the experiment on HepG2 and 8.92 µg/mL (≈ 23.5 µM) in the experiment on HCT-116.

Take `COc1c2c(c(OC)c3occc13)OC1(CCCCC1)c1snnc1-2`: the IC50 in the experiment with MCF7 (setting [1]) was determined as 14.9 µg/mL (≈ 41.6 µM).

With `COc1c2c(c(OC)c3occc13)OC1(CCCCC1)C/C2=N\NC(N)=O`, the IC50 with MCF7 (setting [1]) was 10.6 µg/mL (≈ 28.4 µM); in the experiment with HeLa, 4.19 µg/mL (≈ 11.2 µM); in the experiment with HepG2, 8.61 µg/mL (≈ 23.1 µM); in the experiment on HCT-116, 4.04 µg/mL (≈ 10.8 µM).

With `COc1c(C(/C=C(\C)N2CCCC2)=C2C(=O)c3ccccc3C2=O)c(O)cc2occc12`, the IC50 with MCF7 (setting [1]) was determined as 15.5 µg/mL (≈ 36.1 µM).

In the case of `COc1c2c(cc3occc13)OC1(CCCCC1)c1snnc1-2`, the IC50 in the experiment with MCF7 (setting [1]) came to 15.9 µg/mL (≈ 48.4 µM).

`COc1c2c(cc3occc13)OC1(CCCCC1)c1[se]nnc1-2`: the IC50 was 16.5 µg/mL (≈ 44 µM) in the experiment on MCF7 (setting [1]), 7.24 µg/mL (≈ 19.3 µM) with HeLa, 14.6 µg/mL (≈ 38.9 µM) in the experiment on HepG2 and 3.89 µg/mL (≈ 10.4 µM) with HCT-116.

Take `COc1c2c(cc3occc13)OC1(CCCCC1)C/C2=N\NC(N)=O`: the IC50 in the experiment with MCF7 (setting [1]) was 14 µg/mL (≈ 40.8 µM).

For the compound `COc1c2c(c(OC)c3occc13)OC(C)(C)C/C2=N\NC(N)=O`, the IC50 with MCF7 (setting [1]) turned out to be 20.8 µg/mL (≈ 62.4 µM).

On to `COc1c2occc2c(OC)c2c(C=C(C)N3CCCC3)c(C#N)c(=N)oc12`, for which the IC50 is 8.61 µg/mL (≈ 22.7 µM) with MCF7 (setting [1]), 5.11 µg/mL (≈ 13.5 µM) in the experiment on HeLa, 10.9 µg/mL (≈ 28.7 µM) in the experiment with HepG2 and 4.8 µg/mL (≈ 12.7 µM) with HCT-116.

Turning to `COc1c2c(c(OC)c3occc13)OC(C)(C)c1[se]nnc1-2`, the IC50 with MCF7 (setting [1]) amounted to 15.8 µg/mL (≈ 43.3 µM); with HeLa, 4.35 µg/mL (≈ 11.9 µM); in the experiment with HepG2, 15.9 µg/mL (≈ 43.5 µM); in the experiment with HCT-116 it was 4.65 µg/mL (≈ 12.7 µM).

Turning to `COc1c2c(cc3occc13)OC(C)(C)c1[se]nnc1-2`, the IC50 in the experiment on MCF7 (setting [1]) amounted to 5.56 µg/mL (≈ 16.6 µM); with HeLa, 6.02 µg/mL (≈ 18 µM); in the experiment with HepG2, 11.5 µg/mL (≈ 34.3 µM); in the experiment with HCT-116, 4.8 µg/mL (≈ 14.3 µM).

With `COc1c2occc2c(OC)c2c(C=C(C)N3CCCCC3)c(C#N)c(=N)oc12`, the IC50 result was “Not Active” in the experiment with MCF7 (mcf7), 4.8 µg/mL (≈ 12.2 µM) in the experiment on HeLa, 8.46 µg/mL (≈ 21.5 µM) with HepG2 and 4.34 µg/mL (≈ 11 µM) in the experiment with HCT-116.

Regarding `COc1cccc2c1C(=O)c1c(O)c3c(c(O)c1C2=O)C[C@@](O)(C(=O)CO)C[C@@H]3O[C@H]1C[C@H](N)[C@H](O)[C@H](C)O1` [DOXORUBICIN], the results for the IC50 in the experiment with HeLa, in the experiment with HepG2 and in the experiment on HCT-116 were 4.19 µg/mL (≈ 7.71 µM), 3.73 µg/mL (≈ 6.86 µM) and 3.73 µg/mL (≈ 6.86 µM), respectively.

As to `COc1c2c(cc3occc13)OC(C)(C)C/C2=N\NC(N)=O`, the IC50 in the experiment with MCF7 (setting [1]) turned out to be 10.9 µg/mL (≈ 35.9 µM).

For `CCC1(C)C/C(=N\NC(N)=O)c2c(c(OC)c3occc3c2OC)O1` (stereo not drawn), the IC50 with MCF7 (setting [1]) amounted to 13.9 µg/mL (≈ 40 µM).

As to `COc1c2c(c(OC)c3occc13)OC1(CCCCC1)c1[se]nnc1-2`, the IC50 in the experiment with MCF7 (setting [1]) was determined as 15 µg/mL (≈ 37 µM); in the experiment with HeLa it was 5.57 µg/mL (≈ 13.7 µM); in the experiment on HepG2 it was 9.53 µg/mL (≈ 23.5 µM); in the experiment on HCT-116 it was 4.19 µg/mL (≈ 10.3 µM).

In general, IC50 refers to the midpoint of a concentration-inhibition curve.
